# According to ChEMBL document CHEMBL4715819, “Bicyclic Helical Peptides as Dual Inhibitors Selective for Bcl2A1 and Mcl-1 Proteins” (J Med Chem, 2018):
# pIC50, pKi: −log10 of the molar value. Activity calls are given as the source filed them. The rule behind the calls is not given here. Positions of bridges follow the written chain, without caps; N, C: chain ends. Non-standard residues stand in square brackets, D forms with d. Residues, ends and D or L forms follow the SMILES beside them. ξ: configuration not given here. *: point of attachment. S5 = C=CCCC[C@](C)(N)C(=O)O; Acryloyl = C=CC(=O)*; ξDap = NCC(N)C(=O)O
# Experiments:
# [1] = target: T1, Bcl-2-related protein A1 (Homo sapiens, UniProt Q16548); test: Covalent binding affinity to human Bcl2A1 by FBid based FP assay
# T1 sequence (Q16548 whole entry): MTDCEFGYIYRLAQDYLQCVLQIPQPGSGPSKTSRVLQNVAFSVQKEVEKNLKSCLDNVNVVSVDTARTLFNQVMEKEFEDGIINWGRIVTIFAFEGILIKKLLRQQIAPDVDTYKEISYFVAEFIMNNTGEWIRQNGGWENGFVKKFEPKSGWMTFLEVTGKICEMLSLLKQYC
# [2] = target: Induced myeloid leukemia cell differentiation protein Mcl-1 (Homo sapiens, UniProt Q07820); test: Binding affinity to human Mcl1 incubated for 2 hrs by FBid based competitive FP assay
# [3] = target: T1, Bcl-2-related protein A1; test: Binding affinity to human Bcl2A1 incubated for 2 hrs by FBid based competitive FP assay
# [4] = target: T2, Bcl-2-related protein A1 (Homo sapiens) (UniProt Q16548); test: Covalent binding affinity to Bcl2A1 in human U937 cells at 0.1 to 50 uM incubated for 24 hrs by Western blot analysis; details: U-937, dose 0.1-50 µM
# T2 sequence (whole entry): T1 sequence (Q16548 whole entry)
# [5] = target: T2, Bcl-2-related protein A1 (Homo sapiens); test: Covalent binding affinity to human Bcl2A1 assessed as Kinact/Ki ratio by FBid based FP assay
# [6] = target: T2, Bcl-2-related protein A1 (Homo sapiens); test: Covalent binding affinity to human Bcl2A1 assessed as inactivation constant by FBid based FP assay
# [7] = system: SK-MEL-28; test: Cytotoxicity in human SK-MEL-28 cells assessed as reduction in cell viability incubated for 48 hrs by MTT assay; type: functional, cell-based; details: SK-MEL-28, 48 h
# In short: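 SK-MEL-28 cells grown in DMEM with 10% FBS and penicillin/streptomycin. Peptide applied over a concentration series for 48 h. Viability read by MTT, and IC50 taken from the dose–response.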
# [8] = target: T3, Bcl-2-like protein 2 (Homo sapiens) (UniProt Q92843); test: Binding affinity to human Bcl-w incubated for 2 hrs by FBid based competitive FP assay
# T3 sequence (whole entry): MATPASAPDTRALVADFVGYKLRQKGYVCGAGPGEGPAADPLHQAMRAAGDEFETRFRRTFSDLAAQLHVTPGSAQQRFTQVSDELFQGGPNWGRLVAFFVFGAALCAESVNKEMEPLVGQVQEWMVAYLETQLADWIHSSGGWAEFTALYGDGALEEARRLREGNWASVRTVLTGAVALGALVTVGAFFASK
# [9] = target: Bcl-2-like protein 1 (Homo sapiens) (UniProt Q07817); test: Binding affinity to human Bcl-xL incubated for 2 hrs by FBid based competitive FP assay
# [10] = target: Apoptosis regulator Bcl-2 (Homo sapiens) (UniProt P10415); test: Binding affinity to human Bcl2 incubated for 2 hrs by FBid based competitive FP assay
# Sequence of Apoptosis regulator Bcl-2 (Homo sapiens) (P10415 whole entry): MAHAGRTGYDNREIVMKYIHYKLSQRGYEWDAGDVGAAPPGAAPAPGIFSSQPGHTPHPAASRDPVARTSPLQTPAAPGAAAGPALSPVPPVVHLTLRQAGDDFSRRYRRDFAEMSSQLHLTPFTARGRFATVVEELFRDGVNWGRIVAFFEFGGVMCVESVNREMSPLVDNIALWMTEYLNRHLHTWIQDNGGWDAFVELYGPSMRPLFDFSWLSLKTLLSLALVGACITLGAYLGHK
# Sequence of Bcl-2-like protein 1 (Homo sapiens) (Q07817 whole entry): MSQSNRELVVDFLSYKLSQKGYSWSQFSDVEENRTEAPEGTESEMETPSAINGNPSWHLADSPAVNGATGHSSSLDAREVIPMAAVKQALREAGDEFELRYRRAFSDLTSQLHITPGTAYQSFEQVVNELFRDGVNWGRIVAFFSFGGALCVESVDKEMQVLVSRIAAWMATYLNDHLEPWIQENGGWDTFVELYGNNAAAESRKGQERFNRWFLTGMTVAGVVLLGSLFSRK
# Sequence of Induced myeloid leukemia cell differentiation protein Mcl-1 (Q07820 whole entry): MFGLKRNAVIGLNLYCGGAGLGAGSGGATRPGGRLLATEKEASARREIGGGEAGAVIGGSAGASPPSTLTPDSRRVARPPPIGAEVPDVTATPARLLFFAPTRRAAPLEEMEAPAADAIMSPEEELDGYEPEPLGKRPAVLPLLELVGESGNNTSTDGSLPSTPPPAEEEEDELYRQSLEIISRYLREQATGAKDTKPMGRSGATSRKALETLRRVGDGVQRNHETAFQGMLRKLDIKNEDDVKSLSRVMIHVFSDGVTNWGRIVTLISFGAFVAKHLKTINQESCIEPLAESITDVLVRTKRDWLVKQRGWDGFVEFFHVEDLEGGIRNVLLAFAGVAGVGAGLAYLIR
Structure (SMILES),pKi [1],pIC50 [2],pIC50 [3],Activity [4],Ratio [5] [mM⁻¹ s⁻¹],Kinact [6] [s⁻¹],pIC50 [7],Activity [8],Activity [9],Activity [10]
C=CC(=O)NCC(NC(=O)[C@@H](NC(C)=O)[C@@H](C)CC)C(=O)N[C@H](C(=O)N[C@@H](C)C(=O)N[C@@H](CCC(N)=O)C(=O)N[C@@H](CCC(=O)O)C(=O)N[C@@H](CC(C)C)C(=O)N[C@@H](CCCNC(=N)N)C(=O)N[C@@]1(C)CCC/C=C/CCC[C@@](C)(C(=O)N[C@@H](Cc2ccccc2)C(=O)N[C@@H](CC(N)=O)C(=O)N[C@@H](C)C(=O)N[C@@H](Cc2ccc(O)cc2)C(=O)N[C@@H](Cc2ccc(O)cc2)C(=O)N[C@@H](C)C(=O)N[C@@H](CCCNC(=N)N)C(=O)N[C@@H](CCCNC(=N)N)C(N)=O)NC(=O)[C@H](CC(=O)O)NC(=O)CNC(=O)[C@H]([C@@H](C)CC)NC1=O)[C@@H](C)CC (some centres undefined),7.09,7.46,7.87,Active,30,0.00239,,,,
CC[C@H](C)[C@H](NC(C)=O)C(=O)N[C@@H](Cc1c[nH]c2ccccc12)C(=O)N[C@H](C(=O)N[C@@H](C)C(=O)N[C@@H](CCC(N)=O)C(=O)N[C@@H](CCC(=O)O)C(=O)N[C@@H](CC(C)C)C(=O)N[C@@H](CCCNC(=N)N)C(=O)N[C@@]1(C)CCC/C=C/CCC[C@@](C)(C(=O)N[C@@H](Cc2ccccc2)C(=O)N[C@@H](CC(N)=O)C(=O)N[C@@H](C)C(=O)N[C@@H](Cc2ccc(O)cc2)C(=O)N[C@@H](Cc2ccc(O)cc2)C(=O)N[C@@H](C)C(=O)N[C@@H](CCCNC(=N)N)C(=O)N[C@@H](CCCNC(=N)N)C(N)=O)NC(=O)[C@H](CC(=O)O)NC(=O)CNC(=O)[C@H]([C@@H](C)CC)NC1=O)[C@@H](C)CC,,,,,,,4.80,,,
C=CC(=O)NCC(NC(=O)[C@@H](NC(C)=O)[C@@H](C)CC)C(=O)N[C@H](C(=O)N[C@@H](C)C(=O)N[C@@H](CCC(N)=O)C(=O)N[C@@H](CCC(=O)O)C(=O)N[C@@H](CC(C)C)C(=O)N[C@@H](CCCNC(=N)N)C(=O)N[C@@]1(C)CCC/C=C/CCC[C@@](C)(C(=O)N[C@@H](Cc2ccccc2)C(N)=O)NC(=O)[C@H](CC(=O)O)NC(=O)CNC(=O)[C@H]([C@@H](C)CC)NC1=O)[C@@H](C)CC (some centres undefined) (Ac-I[ξDap](Acryloyl)IAQELR[S5]IGD[S5]F-NH2; staple (E) 9-13),6.76,6.79,7.26,Active,9,0.00159,,inactive,inactive,inactive
"C=CC(=O)NCC1NC(=O)[C@@H](NC(C)=O)CCCCNC(=O)C[C@@H](C(=O)N[C@@H](CCC(=O)O)C(=O)N[C@@H](CC(C)C)C(=O)N[C@@H](CCCNC(=N)N)C(=O)N[C@H]2CCCCNC(=O)C[C@@H](C(=O)N[C@@H](Cc3ccccc3)C(N)=O)NC(=O)[C@H](CC(=O)O)NC(=O)CNC(=O)[C@H]([C@@H](C)CC)NC2=O)NC(=O)[C@H](C)NC(=O)[C@H]([C@@H](C)CC)NC1=O (some centres undefined) (Ac-K[ξDap](Acryloyl)IADELRKIGDDF-NH2; lactam 1-5, 9-13)",7.52,7.32,8.19,Active,118,0.00349,,inactive,inactive,inactive
C=CC(=O)NCC1NC(=O)[C@@H](NC(C)=O)CCCCNC(=O)C[C@@H](C(=O)N[C@@H](CCC(=O)O)C(=O)N[C@@H](CC(C)C)C(=O)N[C@@H](CCCNC(=N)N)C(=O)N[C@@]2(C)CCC/C=C/CCC[C@@](C)(C(=O)N[C@@H](Cc3ccccc3)C(N)=O)NC(=O)[C@H](CC(=O)O)NC(=O)CNC(=O)[C@H]([C@@H](C)CC)NC2=O)NC(=O)[C@H](C)NC(=O)[C@H]([C@@H](C)CC)NC1=O (some centres undefined) (Ac-K[ξDap](Acryloyl)IADELR[S5]IGD[S5]F-NH2; lactam 1-5; staple (E) 9-13),7.33,6.97,7.69,Active,54,0.00231,,inactive,inactive,inactive
